Assay results taken from PMC9079887 (RSC Advances, 2018).

biological target: T1, Cathepsin K (Homo sapiens, UniProt P43235); assay: Cathepsin activity assay, z-Phe-Arg-AMC substrate, cathepsin K; format: biochemical; details: read-out: IC50 Cathepsin K, pH 5.5, tested under 10 μM
T1 sequence (P43235 115-329): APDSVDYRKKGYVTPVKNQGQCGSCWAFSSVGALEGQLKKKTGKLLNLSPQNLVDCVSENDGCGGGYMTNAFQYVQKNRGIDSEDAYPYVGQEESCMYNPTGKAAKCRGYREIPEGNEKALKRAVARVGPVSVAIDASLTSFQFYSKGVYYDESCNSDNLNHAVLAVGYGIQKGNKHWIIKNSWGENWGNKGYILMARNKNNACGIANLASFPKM
Procedure, shortened: (§1)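 Cathepsin activity was read fluorimetrically on a microplate reader with z-Phe-Arg-AMC as substrate. Activity data were fitted to a linearized curve, and IC50 was read from that curve.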

| IC50 | Compound |
| --- | --- |
| > 10 µM | [Cl-].[Cl-].[Cl-].[Gd+3] [GdCl36H2O] |
| > 10 µM | [Cl-].[Cl-].[Cl-].[Tb+3] [TbCl3·6H2O] |
| > 10 µM | [Cl-].[Cl-].[Cl-].[La+3] [LaCl3·7H2O] |

More lines, now with the values behind:

| Compound | IC50 |
| --- | --- |
| [Cl][Eu]([Cl])[Cl] [EuCl3·6H2O] | > 10 µM |
| [Cl][Yb]([Cl])[Cl] [YbCl3·6H2O] | > 10 µM |

biological target: Cathepsin L (Homo sapiens, UniProt P07711); assay: Cathepsin activity assay, z-Phe-Arg-AMC substrate, cathepsin L; format: biochemical; details: read-out: IC50 Cathepsin L, pH 5.5, tested under 10 μM
Procedure, shortened: as §1

Sequence of Cathepsin L (P07711 114-333, species assumed): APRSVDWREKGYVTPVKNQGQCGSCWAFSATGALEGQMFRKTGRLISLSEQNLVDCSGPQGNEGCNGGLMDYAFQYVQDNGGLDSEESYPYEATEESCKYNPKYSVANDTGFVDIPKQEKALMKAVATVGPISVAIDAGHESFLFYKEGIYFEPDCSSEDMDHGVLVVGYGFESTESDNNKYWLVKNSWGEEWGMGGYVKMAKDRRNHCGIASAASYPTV

| IC50 | Compound |
| --- | --- |
| > 10 µM | [Cl-].[Cl-].[Cl-].[Gd+3] [GdCl36H2O] |
| > 10 µM | [Cl-].[Cl-].[Cl-].[Tb+3] [TbCl3·6H2O] |
| > 10 µM | [Cl-].[Cl-].[Cl-].[La+3] [LaCl3·7H2O] |

Second part, the compound before the results:

| Compound | IC50 |
| --- | --- |
| [Cl][Eu]([Cl])[Cl] [EuCl3·6H2O] | > 10 µM |
| [Cl][Yb]([Cl])[Cl] [YbCl3·6H2O] | > 10 µM |

tested on: pro-MMP-2; assay: not given; details: <50 μmol L^−1; cited from earlier work

| Compound | effect on activity and expression of pro-MMP-2 |
| --- | --- |
| O.O.O.O.O.O.O.[Cl-].[Cl-].[Cl-].[La+3] [LaCl3·7H2O] | inhibits the activity and expression of pro-MMP-2 |

tested on: activated form of MMP-2; assay: not given; details: <50 μmol L^−1; cited from earlier work

| Compound | effect on the activated form of MMP-2 |
| --- | --- |
| O.O.O.O.O.O.O.[Cl-].[Cl-].[Cl-].[La+3] [LaCl3·7H2O] | does not suppress the activated form of MMP-2 |
